Measurements reported in ChEMBL document CHEMBL5236662, “Synthesis and biological evaluation of tert-butyl ester and ethyl ester prodrugs of L-γ-methyleneglutamic acid amides for cancer” (Bioorg Med Chem, 2023).

Legend:
[1] = Antiproliferative activity against human WSU-HN30 cells assessed as inhibition of cell growth incubated for 72 hrs by CCK-8 assay; assay type: functional, cell-based; details: WSU-HN30, 72 h
Method in brief: (§1)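 Radiotherapy-resistant HNSCC lines were used: HN30 from pharynx SCC and HN31 from a lymph-node metastasis of the same patient. Cells in RPMI 1640 with 10% FBS were seeded at 3,000 per well and treated 24 h later with 10–300 μM (5 levels) for 24 or 72 h, with cisplatin as control. CCK-8 was read at OD450 after 2 h. Data are % survival, n = 3 independent experiments.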

[2] = Clearance in CD-1 mouse plasma at 2.5 mg/kg, iv measured for 24 hrs by LC-MS/MS analysis relative to hepatic blood flow; assay type: ADME, organism-based; details: in vivo
Method in brief: (§2)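 Fasted (~4 h) male CD1 mice, n = 24 per route, received 2.5 mg/kg iv or ip in 5% DMSO/95% normal saline. Blood was drawn into K2EDTA at pre-dose, 0.083, 0.5, 1, 2, 4, 8 and 24 h, and plasma was separated. Samples were precipitated with acetonitrile, with tolbutamide as internal standard, then quantified by UPLC-MS/MS (MRM). Parameters came from noncompartmental analysis.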

[3] = Cmax in CD-1 mouse plasma at 2.5 mg/kg, iv measured for 24 hrs by LC-MS/MS analysis; assay type: ADME, organism-based; design: time 24 hrs, dose 2.5 mg/kg, route iv; details: in vivo; method in brief: as §2
[4] = Antiproliferative activity against human BNC6 cells assessed as inhibition of cell growth incubated for 72 hrs by CCK-8 assay; assay type: functional, cell-based; details: BNC6, 72 h
Method in brief: (§3)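 Primary patient-derived glioblastoma lines were grown in RPMI 1640 with 10% FBS. Cells were seeded at 3,000 per well and dosed 24 h later at 10, 50, 100, 200 and 300 μM for 24 or 72 h, with BiCNU as control. CCK-8 was added and OD450 read after 2 h at 37 °C. Data are % cell survival, from 3 independent replicates.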

[5] = Tmax in CD-1 mouse brain at 2.5 mg/kg, ip measured for 24 hrs by LC-MS/MS analysis; assay type: ADME, organism-based; details: in vivo
Method in brief: (§4)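 Male CD1 mice (25–30 g), fasted ~4 h, given 2.5 mg/kg ip in 5% DMSO/95% normal saline. Brain, liver and kidney were taken at pre-dose, 0.5, 2, 4 and 24 h and homogenized in 5 volumes PBS. Homogenates got tolbutamide internal standard and acetonitrile protein precipitation. UPLC-MS/MS used MRM. Parameters came from noncompartmental analysis.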

[6] = tested on: BNC3; assay: Antiproliferative activity against human BNC3 cells assessed as suppression of cell growth incubated for 24 to 72 hrs by CCK-8 assay; assay type: functional, cell-based; details: dose 10-300 µM, time 24-72 hrs; method in brief: as §3
[7] = Antiproliferative activity against human WSU-HN31 cells assessed as inhibition of cell growth incubated for 72 hrs by CCK-8 assay; assay type: functional, cell-based; details: WSU-HN31, 72 h; method in brief: as §1
[8] = Bioavailability in CD-1 mouse plasma at 2.5 mg/kg, ip measured for 24 hrs by LC-MS/MS analysis; assay type: ADME, organism-based; details: in vivo; method in brief: as §2
[9] = Apparent half life in CD-1 mouse kidney at 2.5 mg/kg, ip measured for 24 hrs by LC-MS/MS analysis; assay type: ADME, organism-based; details: in vivo; method in brief: as §4
[10] = tested on: BNC6; assay: Antiproliferative activity against human BNC6 cells assessed as suppression of cell growth incubated for 24 to 72 hrs by CCK-8 assay; assay type: functional, cell-based; details: dose 10-300 µM, time 24-72 hrs; method in brief: as §3
[11] = tested on: WSU-HN30; assay: Antiproliferative activity against human WSU-HN30 cells assessed as suppression of cell growth incubated for 24 to 72 hrs by CCK-8 assay; assay type: functional, cell-based; details: dose 10-300 µM, time 24-72 hrs; method in brief: as §1
[12] = Tmax in CD-1 mouse kidney at 2.5 mg/kg, ip measured for 24 hrs by LC-MS/MS analysis; assay type: ADME, organism-based; details: in vivo; method in brief: as §4
[13] = Cytotoxicity against human MCF-10A cells assessed as inhibition of cell growth incubated for 72 hrs by Hoechst 33342/propidium iodide staining based fluorescence analysis; assay type: toxicity; details: human, MCF-10A cells
[14] = Tmax in CD-1 mouse plasma at 2.5 mg/kg, ip measured for 24 hrs by LC-MS/MS analysis; assay type: ADME, organism-based; details: in vivo; method in brief: as §2
[15] = Cytotoxicity against human MCF-10A cells assessed as inhibition of cell growth incubated for 24 hrs by Hoechst 33342/propidium iodide staining based fluorescence analysis; assay type: toxicity; details: human, MCF-10A cells
[16] = tested on: WSU-HN31; assay: Antiproliferative activity against human WSU-HN31 cells assessed as suppression of cell growth incubated for 24 to 72 hrs by CCK-8 assay; assay type: functional, cell-based; details: dose 10-300 µM, time 24-72 hrs; method in brief: as §1
[17] = Tmax in CD-1 mouse liver at 2.5 mg/kg, ip measured for 24 hrs by LC-MS/MS analysis; assay type: ADME, organism-based; details: in vivo; method in brief: as §4
[18] = AUC (0 to infinity) in CD-1 mouse plasma at 2.5 mg/kg, iv measured for 24 hrs by LC-MS/MS analysis; assay type: ADME, organism-based; design: dose 2.5 mg/kg, time 24 hrs, route iv; method in brief: as §2
[19] = Cmax in CD-1 mouse plasma at 2.5 mg/kg, ip measured for 24 hrs by LC-MS/MS analysis; assay type: ADME, organism-based; design: dose 2.5 mg/kg, time 24 hrs, route ip; details: in vivo; method in brief: as §2
[20] = Volume of distribution in CD-1 mouse plasma at 2.5 mg/kg, iv measured for 24 hrs by LC-MS/MS analysis; assay type: ADME, organism-based; details: in vivo; method in brief: as §2
[21] = Apparent half life in CD-1 mouse plasma at 2.5 mg/kg, ip measured for 24 hrs by LC-MS/MS analysis; assay type: ADME, organism-based; details: in vivo; method in brief: as §2
[22] = Antiproliferative activity against human BNC3 cells assessed as inhibition of cell growth incubated for 72 hrs by CCK-8 assay; assay type: functional, cell-based; details: BNC3, 72 h; method in brief: as §3
[23] = Cmax in CD-1 mouse liver at 2.5 mg/kg, ip measured for 24 hrs by LC-MS/MS analysis; assay type: ADME, organism-based; design: time 24 hrs, dose 2.5 mg/kg, route ip; details: in vivo; method in brief: as §4
[24] = AUC (0 to infinity) in CD-1 mouse liver at 2.5 mg/kg, ip measured for 24 hrs by LC-MS/MS analysis; assay type: ADME, organism-based; design: time 24 hrs, dose 2.5 mg/kg, route ip; details: in vivo; method in brief: as §4
[25] = Tmax in CD-1 mouse plasma at 2.5 mg/kg, iv measured for 24 hrs by LC-MS/MS analysis; assay type: ADME, organism-based; details: in vivo; method in brief: as §2
[26] = AUC (0 to infinity) in CD-1 mouse plasma at 2.5 mg/kg, ip measured for 24 hrs by LC-MS/MS analysis; assay type: ADME, organism-based; design: dose 2.5 mg/kg, time 24 hrs, route ip; method in brief: as §2
[27] = AUC (0 to infinity) in CD-1 mouse kidney at 2.5 mg/kg, ip measured for 24 hrs by LC-MS/MS analysis; assay type: ADME, organism-based; design: time 24 hrs, dose 2.5 mg/kg, route ip; details: in vivo; method in brief: as §4
[28] = Apparent half life in CD-1 mouse liver at 2.5 mg/kg, ip measured for 24 hrs by LC-MS/MS analysis; assay type: ADME, organism-based; details: in vivo; method in brief: as §4
[29] = Cmax in CD-1 mouse kidney at 2.5 mg/kg, ip measured for 24 hrs by LC-MS/MS analysis; assay type: ADME, organism-based; design: dose 2.5 mg/kg, time 24 hrs, route ip; details: in vivo; method in brief: as §4
[30] = Terminal half life in CD-1 mouse plasma at 2.5 mg/kg, iv measured for 24 hrs by LC-MS/MS analysis; assay type: ADME, organism-based; details: in vivo; method in brief: as §2
[31] = AUC (0 to infinity) in CD-1 mouse brain at 2.5 mg/kg, ip measured for 24 hrs by LC-MS/MS analysis; assay type: ADME, organism-based; design: dose 2.5 mg/kg, time 24 hrs, route ip; details: in vivo; method in brief: as §4
[32] = Stability in mouse liver microsomes assessed as drug degradation; assay type: ADME, Microsome
[33] = Stability in mouse plasma assessed as drug degradation; assay type: ADME, cell-free

`C=C(C[C@H](N)C(=O)O)C(=O)NCc1ccc(F)cc1` showed an IC50 [1] of 102 µM, a CL [2] of 31% and a Cmax [3] of 3016 ng/mL. The IC50 [4] was 189 µM, the Tmax [5] was 30 min and the Activity [6] was “Dose-Dependent Effect”. For the same compound, the IC50 [7] was 196 µM, the F [8] was 66% and the “t1/2(app)” value [9] was 27.6 min. The Activity [10] was “Dose-Dependent Effect”, the Activity [11] was “Dose-Dependent Effect” and the Tmax [12] was 30 min. The IC50 at 72 h [13] was > 1000 µM, the Tmax [14] was 13.2 min and the IC50 at 24 h [15] was > 1000 µM. For the same compound, the Activity [16] was “Dose-Dependent Effect”, the Tmax [17] was 60 min and the AUC(0-inf) [18] was 1460 ng·h/mL. For the same compound, the Cmax [19] was 1543 ng/mL, the Vd [20] was 4.6 L/kg and the “t1/2(app)” value [21] was 25.8 min. The IC50 [22] was 169 µM, the Cmax [23] was 7291 ng/g and the AUC [24] was 10596 ng·h/g. The Tmax [25] was 7.2 min, the AUC(0-inf) [26] was 967 ng·h/mL and the AUC [27] was 21944 ng·h/g. The “t1/2(app)” value [28] was 25.8 min, the Cmax [29] was 17681 ng/g and the “beta t1/2” value [30] was 48 min. It also gave an AUC [31] of 44 ng·h/g.

With `NCc1ccc(F)cc1` the Stability [32] was “Unstable” and the Stability [33] was “Unstable”.
